Source: PubChem (several laboratories)
Tb hexokinase = blocks Trypanosoma brucei hexokinase 1 activity. recombinant TbHK1, G6PDH-coupled NADH A340. inhibition, % at 10 µM. hit rate 0.11% among 220,000. AID 1430;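 active = inhibition of 50% or more in the single-dose primary screen; inactive = inhibition below 50%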
Hsp70 act = switches on Hsp70 transcription; HeLa Hsp70 promoter luciferase reporter, luminescence; scaled: vehicle 0, proteasome-inhibitor control 100%; activation, % at 10 µM; hit rate 0.04% among 200,000; AID 1203;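 active = activation above the mean across all tested compounds plus 3 SD, cutoff set per campaign, cut at about 5.5% in these data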;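 also: 100% = MG132 at 30 µM as the positive control and 0% = DMSO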
HSF1 activator = increases HSF-1 driven luciferase reporter signal; NIH3T3-HGL HSF-1 luciferase reporter, MG132, 8 h; 100% = twice DMSO control signal; AID 504408; activation, % at 9 µM; hit rate 1.7% among 300,000;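 active = mean replicate activation of at least 50% with a set share of replicates each reaching 50%; inconclusive = only one of those two conditions met; inactive = mean below 50% and too few replicates reaching it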;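 also: 0% = median of the neutral control wells and 100% = twice that signal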
HSF1 inhib = HSF1 inhibition | NIH3T3-HGL HSE-luciferase, MG132-induced, luminescence 8 h; stronger effect = lower value | activity change, negative = inhibition, % at 7.5 µM (by protocol) | hit rate 0.77% among 300,000;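 active = more than half of replicate wells show activity change below -50%, luminescence cut by over half; inconclusive = some wells, but at most half, below -50%; inactive = no replicate well below -50%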;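 also: luciferase reports HSF-1 transcriptional activity via heat shock element; 0% = median of DMSO wells and -100% = zero luminescence signal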
HKDC1 inh = blocks human hexokinase HKDC1 activity. Q2TB90. recombinant HKDC1, G6PDH/diaphorase resazurin coupled fluorescence. inhibition, % at 20 µM. hit rate 0.16% among 340,000. AID 493160;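 active = inhibition above about 35% when tested at 20 µM, limit read from the data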;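 also: plate controls were DMSO wells with enzyme for no effect and DMSO wells lacking enzyme for full effect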
Target sequence (Q2TB90 whole entry, looked up): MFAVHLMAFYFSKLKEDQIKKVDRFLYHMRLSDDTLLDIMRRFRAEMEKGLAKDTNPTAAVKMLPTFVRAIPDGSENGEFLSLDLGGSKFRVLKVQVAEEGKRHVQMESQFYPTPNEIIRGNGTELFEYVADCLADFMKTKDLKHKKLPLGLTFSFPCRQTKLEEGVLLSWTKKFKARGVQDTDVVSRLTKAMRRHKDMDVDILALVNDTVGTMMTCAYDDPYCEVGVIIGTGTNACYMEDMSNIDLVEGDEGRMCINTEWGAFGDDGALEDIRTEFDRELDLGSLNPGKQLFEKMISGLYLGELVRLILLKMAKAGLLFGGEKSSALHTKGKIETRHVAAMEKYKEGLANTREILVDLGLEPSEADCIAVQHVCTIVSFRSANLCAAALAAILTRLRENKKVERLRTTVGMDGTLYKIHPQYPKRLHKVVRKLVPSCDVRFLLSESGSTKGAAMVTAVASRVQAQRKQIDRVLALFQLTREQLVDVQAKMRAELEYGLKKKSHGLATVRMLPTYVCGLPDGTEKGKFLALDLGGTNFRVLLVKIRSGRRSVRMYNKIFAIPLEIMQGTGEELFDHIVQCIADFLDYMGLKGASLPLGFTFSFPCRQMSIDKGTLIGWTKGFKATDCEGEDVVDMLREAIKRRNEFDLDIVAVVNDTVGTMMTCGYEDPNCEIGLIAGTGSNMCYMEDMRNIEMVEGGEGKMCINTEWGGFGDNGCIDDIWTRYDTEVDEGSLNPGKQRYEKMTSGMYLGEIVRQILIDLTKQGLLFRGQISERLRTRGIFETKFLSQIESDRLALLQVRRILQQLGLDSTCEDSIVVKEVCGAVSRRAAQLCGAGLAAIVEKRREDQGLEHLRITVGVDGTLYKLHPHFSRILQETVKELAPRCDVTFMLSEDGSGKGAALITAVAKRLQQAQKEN
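Assay system: in-house recombinant HK5 (HKDC1) enzyme. Input: HKDC1 at 5 µg/mL. Medium: Tris pH 8.0 buffer with MgCl2, Tween-20, BSA, BME. Dosing: single 20 µM dose. Schedule: 90 min reaction incubation at room temperature, dark. Signal: resazurin-to-resorufin fluorescence via G6PDH and diaphorase coupling, 525/613 nm. Controls: DMSO-enzyme wells negative, buffer-substituted wells positive.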
HSP90 refold inh = inhibitors of HSP90 luciferase refolding in rabbit reticulocyte lysate. luciferase refolding luminescence, 3 h. inhibition, % at 5.6 µM. hit rate 0.91% among 290,000;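 active = inhibition above the screen-wide mean plus 3 SD, computed separately per campaign, cut at about 16% in these data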;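 also: 0% = DMSO wells and 100% = 60 µM geldanamycin wells; inhibitors lower the luminescence because luciferase stays unfolded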
HSP90 inh confirm = confirmation of HSP90 inhibitors. hit rate 64% among 2,300. shares compounds with HSP90 refold inh. inhibition, % at 5.9 µM. rabbit reticulocyte lysate, luciferase refolding luminescence, 3 h; in the data active = inhibition above about 18%;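 also: 0% = vehicle wells and 100% = reference inhibitor wells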
luciferase ctr = counter-screen for HSP90 inhibitors: inhibitors of firefly luciferase; hit rate 48% among 2,300; inhibition, % at 5.9 µM; purified native firefly luciferase, luminescence; AID 1847; shares compounds with HSP90 refold inh;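 active = inhibition above the mean inhibition of all tested sample wells plus 3 SD, cut at about 10% in these data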;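 also: 0% = DMSO with luciferase and 100% = wells lacking luciferase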
Active calls of the source: *; ? = inconclusive; nt = no result shown. Most compounds without a hit are left out; they make up all but 3.1% or so of the library.

SMILES | Tb hexokinase | Hsp70 act | HSF1 activator | HSF1 inhib | HKDC1 inh | HSP90 refold inh | HSP90 inh confirm | luciferase ctr
O=C1OC(c2ccccc2)(c2ccc3cc(O)ccc3c2)c2ccccc21 (configuration not stated) | nt | nt | nt | nt | 15 | nt | nt | nt
Cc1c(/C(O)=C2/C(=O)C(=O)N(CCN3CCOCC3)C2c2ccccn2)cnn1-c1ccccc1 (configuration not stated) | -9 | 0 | -86 | -85* | 1 | 76* | 22* | 36*
Cc1nn(-c2ccccc2Cl)c(Cl)c1/C=N/Nc1cccc(C(=O)O)c1 | -17 | 0 | -74 | -71* | 5 | 33* | 61* | 77*
CCOC(=O)c1ccc(S(=O)(=O)N2CCN(C3CC(=O)N(c4ccccc4C(F)(F)F)C3=O)CC2)cc1 (configuration not stated) | nt | nt | nt | nt | -4 | nt | nt | nt
COCCn1c(C)cc(C(=O)CSc2nc3ccccc3s2)c1C | -5 | 0 | nt | nt | 9 | 28* | 67* | 68*
Cc1cc(O)ccc1Nc1nc(-c2sc(N)nc2C)cs1 | -8 | 0 | nt | nt | -6 | 34* | -4 | -9
Cc1noc(C)c1COc1ccc(C(=O)N2CCN(S(=O)(=O)c3cccc(F)c3)CC2)cc1 | nt | nt | nt | nt | -7 | nt | nt | nt
CC(Oc1ccc2c(c1)oc(=O)c1ccccc12)C(=O)NC(Cc1c[nH]c2ccc(O)cc12)C(=O)O (configuration not stated) | nt | nt | -10 | 1 | 8 | 47* | -2 | -5
CCOC(=O)c1cnc[nH]c1=O | nt | nt | nt | nt | -1 | nt | nt | nt
CCCCN(C(=O)C1CCCC1)c1c(N)n(CCC)c(=O)[nH]c1=O | nt | nt | nt | nt | 2 | nt | nt | nt
O=C(Nc1cccc(S(=O)(=O)N2CCCCC2)c1)c1ccccn1 | 2 | 0 | -5 | 2 | -2 | -2 | nt | nt
O=C(Nc1ccc(N2CCCC(O)C2)cc1)c1snc2c(=O)[nH]cnc12 (configuration not stated) | -19 | 0 | 0 | 3 | 11 | 19* | 15 | -4
CC(=O)c1c(C)[nH]c(C(=O)Nc2ccc(C)cn2)c1C | 8 | 0 | 23 | 0 | -2 | 27* | 79* | 70*
CNc1oc(C)nc1S(=O)(=O)c1ccccc1 | -6 | 0 | -13 | -8 | -6 | 2 | nt | nt
COc1ccc(CCNC(=O)CCC(=O)N2CC(C)Oc3ccccc32)cc1OC (configuration not stated) | nt | nt | 19 | -1 | -6 | -2 | nt | nt
CN(Cc1ccccc1)C(=O)COc1cccnc1[N+](=O)[O-] | nt | nt | 3 | 2 | -15 | 3 | nt | nt
COc1ccc(N=CC2=C(O)c3ccccc3C2=O)cc1 | -12 | 0 | -18 | -25 | 6 | 29* | 77* | 80*
CCSc1nnnn1-c1ccccc1 | -2 | 0 | 2 | 7 | -11 | 5 | nt | nt
O=C(CSc1ncccc1C(=O)O)c1ccc2ccccc2c1 | -5 | 0 | 39 | 9 | 3 | 96* | 93* | -10
COc1ccccc1C(=O)NC(=S)N1CCCc2ccccc21 | -11 | 0 | -68 | -61* | 23 | 18* | 20* | 13*
COc1ccc(C(=O)Oc2ccc(/C=N/Nc3ccc(Cl)c(C(=O)O)c3)cc2OC)cc1 | nt | nt | 11 | 3 | 0 | 46* | 66* | -2
COC(=O)c1sc(N)c(C(=O)OC)c1COC(=O)C12CC3CC(CC(O)(C3)C1)C2 | nt | nt | 43 | 10 | -2 | -3 | nt | nt
CC1(C)C(=O)NCCN1C(=O)CC1C(=O)NCCN1CC(c1ccccc1)c1ccccc1 (configuration not stated) | -6 | 0 | -10 | -2 | 0 | 24* | -2 | -3
Cc1cccc(NC(=S)NC(=O)/C=C/c2ccco2)n1 | -66 | 0 | 43 | 31 | -1 | 18* | 0 | -8
CC1CCCC(C)N1C(=O)COC(=O)c1ccc2ccccc2n1 (configuration not stated) | nt | nt | nt | nt | -4 | nt | nt | nt
SMILES | Tb hexokinase | Hsp70 act | HSF1 activator | HSF1 inhib | HKDC1 inh | HSP90 refold inh | HSP90 inh confirm | luciferase ctr
Cc1cccc(N(O)C(=O)Nc2cccc(Cl)c2)c1 | nt | nt | 29 | 2 | 2 | 26* | 62* | -17
Cc1cc(C)c2c(=O)[nH][nH]c2n1 | nt | nt | nt | nt | -4 | nt | nt | nt
O=C(Cc1coc2cc3c(cc12)CCC3)OCC(=O)N1CCCC1=O | -3 | 0 | -49 | -47 | -6 | 27* | 12 | -19
N#CC(=C1C=CC(=NO)C(Cl)=C1)c1ccc(Cl)cc1 | nt | nt | nt | nt | 14 | nt | nt | nt
Cc1cc(NC(=O)CSCC(=O)OCC(=O)c2cccc(Br)c2)no1 | nt | nt | nt | nt | 1 | nt | nt | nt
COc1ccc2c(=O)cc(CO)oc2c1 | nt | nt | nt | nt | 4 | nt | nt | nt
Cc1cccc(N2C(=O)CS/C2=N\NC(=O)c2cccnc2)c1C | -2 | 0 | 15 | 5 | -10 | -3 | nt | nt
COc1ccc(/C=N/Nc2ccc(C(=O)O)cc2)cc1Br | -15 | 0 | -82 | -78* | -5 | 60* | 76* | 76*
CCN(CC(=O)NCc1ccc(F)cc1)C(=O)c1cccc(S(=O)(=O)N(C)c2ccc(OC)cc2)c1 | nt | nt | nt | nt | -2 | nt | nt | nt
O=C(/C=C/c1ccco1)Nc1nc(-c2ccccn2)cs1 | -21 | 0 | 11 | -1 | 16 | -2 | nt | nt
O=C(c1cc(Cl)ccc1OCc1ccccc1)N1CCOCC1 | nt | nt | 15 | 14 | -4 | -3 | nt | nt
COc1cccc(NC(=O)c2ccc3c(c2)OCO3)c1 | nt | nt | 35 | 18 | 0 | 29* | 20* | 4
O=C1/C(=C/Nc2ccc3c(c2)OCO3)CCc2ccccc21 | 15 | 0 | -46 | -44 | 35 | 38* | 86* | 72*
O=C(Nc1cccc2nsnc12)c1ccc(-c2cccc(Cl)c2)o1 | 6 | 0 | nt | nt | 8 | 17* | 2 | -9
Cc1[nH]n(-c2ccccc2)c(=O)c1C(c1ccccc1[N+](=O)[O-])C(C#N)C#N (configuration not stated) | nt | nt | -3 | 2 | 5 | 28* | 2 | -4
COc1cccc2sc3cc(C#Cc4ccccn4)ccc3c(=O)c12 | nt | nt | nt | nt | 19 | nt | nt | nt
CC(=O)N(Cc1ccc(F)cc1)C1=C(NCCc2ccccc2)C(=O)c2ccccc2C1=O | -16 | 0 | 33 | 9 | 21 | 48* | 12 | -5
CCc1nc(SCC(=O)Nc2nc3c(s2)CCCC3)c2ccccc2n1 | -3 | 0 | 0 | 0 | 7 | 11 | nt | nt
CCOC(=O)N1N=C(c2ccc(C)cc2)CC1(O)C(F)(F)F (configuration not stated) | 1 | 0 | 3 | -8 | -4 | 20* | 48* | 43*
CCC(=O)Nc1cccc(-c2cc3ccccc3oc2=O)c1 | -25 | 0 | -37 | -30 | 1 | 19* | 32* | 19*
